Assay outcomes as filed in PubChem.
HSF-1 act – increases HSF-1 driven luciferase reporter signal; NIH3T3-HGL HSF-1 luciferase reporter, MG132, 8 h; 100% = twice DMSO control signal; activation, % at 9 µM; actives 1.7% (n = 300,000); AID 504408;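 active means mean replicate activation of at least 50% with a set share of replicates each reaching 50%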
T cruzi repl – T. cruzi replication inhibition. T. cruzi beta-gal in NIH3T3, luminescence, 90 h. inhibition, % (concentration not given with the values). actives 1.4% (n = 300,000). AID 1885;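 active means mean inhibition across valid replicates above about 55%, limit read from the data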;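 further: signal also drops with host cell toxicity which is not excluded here; higher percent means less beta-gal luminescence so fewer parasites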
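System: mouse NIH/3T3 fibroblasts infected with β-gal-expressing T. cruzi Tulahuen C4 / Input: NIH/3T3 cells, 5,000 per well / Buffer or medium: Low-serum DMEM with 2% FBS / Probe or stimulus: 5000 reporter trypomastigotes per well / Schedule: ≥90 h infection period, 3 h prior cell attachment / Measured by: GalScreen luminescence, 60 min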
HSF1 inhib – HSF1 inhibition; actives 0.77% (n = 300,000); NIH3T3-HGL HSE-luciferase, MG132-induced, luminescence 8 h; hits give low values; activity change, negative = inhibition, % at 7.5 µM (by protocol);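 active means more than half of replicate wells show activity change below -50%, luminescence cut by over half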;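 further: luciferase reports HSF-1 transcriptional activity via heat shock element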
Lmaj promast – reduces viability of Leishmania major promastigotes. resazurin fluorescence viability. inhibition, % at 10 µM. actives 9% (n = 200,000); in the data active means inhibition above about 50%;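 further: promastigotes grown with compound for 44 hours at 28 °C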
Hsp70 activator – Hsp70 transcriptional activation, primary screen. HeLa Hsp70 promoter luciferase reporter, luminescence; scaled: vehicle 0, proteasome-inhibitor control 100%. activation, % at 10 µM. actives 0.04% (n = 200,000). AID 1203;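 active means activation above the mean across all tested compounds plus 3 SD, cutoff set per campaign, cut at about 5.5% in these data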
Large screens that a line does not name were inactive. Shown is part of a subset that was picked to be rich in hits.

O=C(Nc1ccc(S(=O)(=O)Nc2nccs2)cc1)c1ccc(N2C(=O)c3ccccc3C2=O)cc1	Lmaj promast 101
CCCCn1c(NCc2ccccc2NS(=O)(=O)c2ccc(C)cc2)nc2ccccc21	T cruzi repl 57
NNC(=O)c1ccc([N+](=O)[O-])c(CS(=O)(=O)c2ccc(Cl)cc2)c1	HSF-1 act 57
CCn1c(=S)sc2c(=O)[nH]c(SCC(=O)Nc3cc(OC)ccc3OC)nc21	none (no result: Lmaj promast, Hsp70 activator)
Cc1cc(C(=O)CSc2nncs2)c(C)n1Cc1ccco1	none
Cc1ccc2nc(-c3ccncc3)c(Nc3ccccc3)n2c1	Lmaj promast 97
N#Cc1ccccc1OCC(=O)Nc1ccc2c(c1)OCCCO2	none (no result: T cruzi repl, Lmaj promast, Hsp70 activator)
CC(=O)n1cc([C@H]2C=C(C(=O)Nc3ccccc3)O[C@@H](OCc3ccc(CO)cc3)C2)c2ccccc21	Lmaj promast 60
CCc1cc2c3c([nH]c2cc1S(=O)(=O)NCCCOC)CC(C)(C)CC3=O	none (no result: Lmaj promast, Hsp70 activator)
Cc1cc(C)nc(Sc2nc(Cl)nc(N(c3ccccc3)c3ccccc3)n2)n1	HSF-1 act 53.8
Cc1nc2ccc(NC(=O)c3ccc(S(=O)(=O)N4CCOCC4)cc3)cc2s1	none
CCCCCCN(C(=O)CCl)c1ccccc1	HSF1 inhib -68 (no result: Lmaj promast, Hsp70 activator)
CN(C1CCCCC1)C(CNS(=O)(=O)c1ccccc1)c1ccccc1 (stereo not given)	none (no result: Lmaj promast, Hsp70 activator)
O=C(NCc1cccnc1)c1cc(S(=O)(=O)N2CCCC2)c(Cl)cc1Cl	none (no result: Lmaj promast, Hsp70 activator)
COc1cc(/C=N/N=C(N)N)ccc1OCc1ccc(Cl)cc1	T cruzi repl 87, Lmaj promast 101
FC(F)(F)c1cccc(CN2CCC(c3cc(-c4cccs4)n[nH]3)CC2)c1	T cruzi repl 61
CCN1CCN(c2ccc(S(=O)(=O)N3CCCCC3)cc2NC(=O)c2ccc(F)cc2)CC1	none
O=C(c1ccc(Cl)cc1)c1c[nH]c(C(=O)C(Cl)(Cl)Cl)c1	Lmaj promast 86
CCOC(=O)c1c(N2CCCCC2)c2ccccc2[nH]c1=O	HSF1 inhib -58.6
Cc1ccc(Nc2cc(C)nc(-c3ccccc3O)n2)cc1	none
O=[N+]([O-])c1ccc(/C=N/Nc2ncccc2[N+](=O)[O-])s1	none (no result: Lmaj promast, Hsp70 activator)
OC(CCc1cccc(Cl)c1)c1cccs1 (stereo not given)	none (no result: Lmaj promast, Hsp70 activator)
O=S(=O)(c1cccc2nsnc12)N1CCN(C/C=C\c2ccccc2)CC1	Lmaj promast 94.3
CCCCn1c(N)c(C(=S)NC(=O)CC(C)(C)C)c(=O)n(C)c1=O	none
N#Cc1c(N2CCCC(O)C2)nc(N)c2c(N)nc3c(c12)CC(=O)N3C12CC3CC(CC(C3)C1)C2 (stereo not given)	Lmaj promast 99.1
CCC(C)n1c(-c2cccs2)nc2nc3ccccc3nc21 (stereo not given)	Lmaj promast 67
c1ccc(Nc2nc3ccccc3[nH]2)nc1	HSF-1 act 62, Lmaj promast 100
C=CCN1C(=O)c2ccc(C(=O)N(C)CC(=O)Nc3cccc(F)c3)cc2C1=O	none (no result: Lmaj promast, Hsp70 activator)
COC(=O)CCn1nc(-c2ccc(C)cc2)c2ccccc2c1=O	none
O=C(/C=C/c1ccccc1Cl)c1cccnc1	Lmaj promast 98
CCOC(=O)c1cn(-c2c(Cl)cccc2Cl)c2cc(Cl)c([N+](=O)[O-])cc2c1=O	HSF-1 act 103.7
COc1cc2c(cc1OC)C(c1ccccc1F)NCC2 (stereo not given)	none (no result: Lmaj promast, Hsp70 activator)
C=CCN(CC=C)C(=O)c1ccc(OC2CCN(Cc3ccccn3)CC2)cc1	Lmaj promast 58.9
COc1ccc(C=O)cc1OS(=O)(=O)c1ccccc1[N+](=O)[O-]	Lmaj promast 90
O=C(NCc1ccccn1)c1ccc(OC2CCN(Cc3cccs3)CC2)cc1	none (no result: Lmaj promast, Hsp70 activator)
COc1ccccc1N1C(=O)C=C(Sc2nc(C)cc(C)n2)C1=O	none (no result: Lmaj promast, Hsp70 activator)
Cc1cc(C)c2cc(C(=O)N(C)C3CCN(C)CC3)[nH]c2c1	HSF-1 act 55 (no result: Lmaj promast, Hsp70 activator)
S=C(Nc1ccccc1Cl)NC1CCN(Cc2ccccc2)CC1	Lmaj promast 95
COc1ccc(S(=O)(=O)N2CCCC(C(=O)Nc3cccc(C(C)=O)c3)C2)cc1 (stereo not given)	Lmaj promast 57.5
C=C(C)C1CC=C(C)/C(=N/NC(=O)c2ccoc2C)C1 (stereo not given)	none
Cc1nc(NC(=O)/C=C/c2ccco2)sc1C	none
CCCCc1ccc(NC(=S)NCCN2CCOCC2)cc1	none
Cc1nonc1OCCNCc1c(C(=O)N(C)C)nc2ccc(Cl)cn12	none
CCN(CC)c1ccc(/C=N/NC(=O)OC)c(O)c1	none (no result: HSF-1 act, T cruzi repl, HSF1 inhib)
COc1ccc(-c2c(C)nn(-c3ccccc3)c2N)cc1	none
Cc1cccc(NS(=O)(=O)c2ccc(C(=O)N3CCN(c4ccccc4O)CC3)cc2)c1C	none (no result: Lmaj promast, Hsp70 activator)
CN(C)c1ccc(C(=S)N2CCN(S(=O)(=O)c3ccccc3)CC2)cc1	T cruzi repl 56 (no result: Lmaj promast, Hsp70 activator)
CSCc1ccc(C(=O)Nc2ccc(C(N)=O)cc2)cc1	HSF-1 act 55
Cc1ccc(CCN2CC(C(=O)NC(C)C)CC2=O)cc1 (stereo not given)	none (no result: Lmaj promast, Hsp70 activator)
CC(C)CC(=O)Nc1ccc(F)c(Cl)c1	Lmaj promast 60
CCN(CC)CCCNC(=O)CCC(=O)Nc1ccc2nc(N3CCCCC3)cc(C)c2c1	none
COc1ccc(C(=O)N[C@H](C(=O)NCc2cccs2)C(C)C)cc1	none
CC(C(=O)NC1CCCCCC1)c1ccc([N+](=O)[O-])cc1 (stereo not given)	none (no result: Lmaj promast, Hsp70 activator)
O=C(Nc1ccc2c(c1)CCC2)c1cnc(Cl)c(Cl)c1	HSF-1 act 58
COc1ccc(NC(=O)CSc2n[nH]c(N)n2)cc1OC	none
CN(CCc1cn[nH]c1)C(=O)C1CCC(=O)N(CC2CCCCC2)C1 (stereo not given)	none (no result: Lmaj promast, Hsp70 activator)
O=C(Nc1ccc2nc3ccccc3nc2c1)c1ccccc1	HSF-1 act 81
COc1cc(SC#N)ccc1N=Cc1c(C)[nH]n(-c2ccc(C)c(C)c2)c1=O	Lmaj promast 99
COc1ccc(CNCCC(c2ccccc2)c2ccc3c(c2)OCO3)cc1 (stereo not given)	T cruzi repl 59, Lmaj promast 100
CCSc1ncc(CO)c(N)n1	none (no result: Lmaj promast, Hsp70 activator)
Cc1ccc(NC(=O)C2CCN(S(=O)(=O)c3ccc4c(c3)NC(=O)CO4)CC2)cc1	none (no result: Lmaj promast, Hsp70 activator)
O=S(=O)(NC1CCCC1)c1ccc(S(=O)(=O)N2CCCN(Cc3ccccc3)C2)cc1	Lmaj promast 83.7
NS(=O)(=O)c1ccc(CNC(=O)c2cc(=O)c3ccccc3o2)cc1	none (no result: Lmaj promast, Hsp70 activator)
O=C(O)c1ccccc1CSc1nc2ccccc2[nH]1	none (no result: T cruzi repl, Lmaj promast, Hsp70 activator)
Cn1cc(C(=O)c2ccc(F)cc2)cc1-c1nc2ccccc2n1C	Lmaj promast 71.0
Nc1c(Cl)ncnc1N/N=C/c1cccnc1	none (no result: Lmaj promast, Hsp70 activator)
COc1cc(C(=O)Nc2ccc3c(c2)N(C(=O)CCN(C)C)c2ccccc2CC3)cc(OC)c1OC	T cruzi repl 79
COc1ccc2oc(C(=O)OCC(=O)Nc3ccc(NC(C)=O)cc3)c(C)c2c1	none (no result: Lmaj promast, Hsp70 activator)
CCOc1ccc(-c2noc(-c3ccncc3)n2)cc1OCC	Lmaj promast 93.3
